Here are results for 1 substance from article PMC7540589 (Chemmedchem, 2020).

The nature of the series: Thermal and radiochemical stability during 68Ga-radiolabeling. The format is physicochemical. The settings on record: elevated temperature of 99 °C. Summed up:
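Precursor (20 nmol in water) was added to 376.6–461.0 MBq ⁶⁸Ga³⁺ from ⁶⁸Ge/⁶⁸Ga generator fractioned elution with 0.1 M HCl. The mixture was titrated to pH 3.5–4.0 with 1.25 M sodium acetate and heated at 99 °C for 10 min. Reaction mixtures were analysed by analytical radio-HPLC.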

Take “Ac[D‐Cys^29,Lys(DOTA)^31,Cys^34]NPY29‐36 [Compound 4]”: the “thermal stability of precursor” value is listed as “stable”.
